Laboratory results reported in ChEMBL document CHEMBL3860041, “Synthesis, biological evaluation and molecular modeling study of some new methoxylated 2-benzylthio-quinazoline-4(3H)-ones as nonclassical antifolates” (Bioorg Med Chem Lett, 2016).

Columns and labels:
Assay type in all cases: functional
[1] = Growth inhibition of human K562 cells at 10 uM after 48 hrs by SRB assay relative to control; conditions: K562, 48 h, read-out: GI
Summary of the method: (§1)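 NCI 60-cell-line panel, nine tumor subpanels; compounds tested at a single dose of 10 μM in the primary screen.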

[2] = Growth inhibition of human ACHN cells at 10 uM after 48 hrs by SRB assay relative to control; conditions: read-out: GI; summary of the method: as §1
[3] = Growth inhibition of human 786-0 cells at 10 uM after 48 hrs by SRB assay relative to control; conditions: 786-0, 48 h, read-out: GI; summary of the method: as §1
[4] = Growth inhibition of human SK-MEL-5 cells at 10 uM after 48 hrs by SRB assay relative to control; conditions: SK-MEL-5, 48 h, read-out: GI
Summary of the method: (§2)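 Primary screen across the full NCI 60 human tumour cell line panel, which covers nine tumour subpanels. A single dose of 10 μM was applied to each line, and growth was recorded for each cell line.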

[5] = Growth inhibition of human BT549 cells at 10 uM after 48 hrs by SRB assay relative to control; conditions: BT-549, 48 h, read-out: GI; summary of the method: as §1
[6] = Growth inhibition of human MOLT4 cells at 10 uM after 48 hrs by SRB assay relative to control; conditions: MOLT-4, 48 h, read-out: GI; summary of the method: as §1
[7] = Growth inhibition of human SN12C cells at 10 uM after 48 hrs by SRB assay relative to control; conditions: read-out: GI; summary of the method: as §2
[8] = Growth inhibition of human HL-60(TB) cells at 10 uM after 48 hrs by SRB assay relative to control; conditions: HL-60, 48 h, read-out: GI
Summary of the method: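 NCI disease-oriented human tumour cell line screen: primary single-dose assay at 10 μM across the full 60-cell-line panel spanning nine tumour subpanels.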

[9] = system: Leukemia cell; test: Potency index, ratio of 5-fluorouracil GI50 to compound GI50 for human leukemia cells
Summary of the method: (§3)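 GI50 for each cell line came from NCI panel testing over a 5-log dose range, with 5-fluorouracil tested alongside as the reference drug. The index relates the 5-fluorouracil GI50 to the compound GI50 within each tumour subpanel.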

[10] = Growth inhibition of human A498 cells at 10 uM after 48 hrs by SRB assay relative to control; conditions: A498, 48 h, read-out: GI; summary of the method: as §1
[11] = Growth inhibition of human UACC257 cells at 10 uM after 48 hrs by SRB assay relative to control; conditions: UACC-257, 48 h, read-out: GI; summary of the method: as §2
[12] = Growth inhibition of human ovarian cancer cells after 48 hrs by SRB assay; conditions: Cancer cell lines
Summary of the method: (§4)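 Follow-up NCI panel testing over a 5-log dose range for each cell line. GI50, TGI and LC50 were monitored, with 5-fluorouracil run as the positive control. Values are grouped by tumour subpanel.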

[13] = Growth inhibition of human SF268 cells at 10 uM after 48 hrs by SRB assay relative to control; conditions: SF-268, 48 h, read-out: GI; summary of the method: as §1
[14] = Growth inhibition of human HOP62 cells at 10 uM after 48 hrs by SRB assay relative to control; conditions: HOP-62, 48 h, read-out: GI; summary of the method: as §1
[15] = Growth inhibition of human UO31 cells at 10 uM after 48 hrs by SRB assay relative to control; conditions: UO-31, 48 h, read-out: GI; summary of the method: as §2
[16] = Growth inhibition of human A549 cells at 10 uM after 48 hrs by SRB assay relative to control; conditions: A549, 48 h, read-out: GI; summary of the method: as §1
[17] = Growth inhibition of human CNS cancer cells after 48 hrs by SRB assay; conditions: Cancer cell lines
Summary of the method: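 Five-log dose range against NCI tumor cell lines, monitoring GI50, TGI and LC50 for each cell line; MG-MID values derived across the panel; 5-fluorouracil positive control.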

[18] = Growth inhibition of human colon cancer cells after 48 hrs by SRB assay; conditions: Cancer cell lines; summary of the method: as §4
[19] = Growth inhibition of human NCI-H23 cells at 10 uM after 48 hrs by SRB assay relative to control; conditions: NCI-H23, 48 h, read-out: GI; summary of the method: as §1
[20] = Growth inhibition of human NCI/ADR-RES cells at 10 uM after 48 hrs by SRB assay relative to control; conditions: read-out: GI; summary of the method: as §1
[21] = Growth inhibition of human OVCAR5 cells at 10 uM after 48 hrs by SRB assay relative to control; conditions: OVCAR-5, 48 h, read-out: GI; summary of the method: as §1
[22] = Growth inhibition of human T47D cells at 10 uM after 48 hrs by SRB assay relative to control; conditions: read-out: GI; summary of the method: as §2
[23] = Growth inhibition of human OVCAR4 cells at 10 uM after 48 hrs by SRB assay relative to control; conditions: OVCAR-4, 48 h, read-out: GI; summary of the method: as §1
[24] = Growth inhibition of human HCT116 cells at 10 uM after 48 hrs by SRB assay relative to control; conditions: HCT-116, 48 h, read-out: GI; summary of the method: as §1
[25] = Growth inhibition of human SK-MEL-2 cells at 10 uM after 48 hrs by SRB assay relative to control; conditions: SK-MEL-2, 48 h, read-out: GI; summary of the method: as §2
[26] = Growth inhibition of human LOXIMVI cells at 10 uM after 48 hrs by SRB assay relative to control; conditions: LOX IMVI, read-out: GI; summary of the method: as §1
[27] = Growth inhibition of human Hs 578T cells at 10 uM after 48 hrs by SRB assay relative to control; conditions: read-out: GI; summary of the method: as §1
[28] = Growth inhibition of human SKOV3 cells at 10 uM after 48 hrs by SRB assay relative to control; conditions: SK-OV-3, 48 h, read-out: GI; summary of the method: as §2
[29] = system: Cancer cell lines; test: Potency index, ratio of 5-fluorouracil GI50 to compound GI50 for human CNS cancer cells; summary of the method: as §3
[30] = Growth inhibition of human non-small cell lung cancer cells after 48 hrs by SRB assay; conditions: Cancer cell lines; summary of the method: as §4
[31] = Growth inhibition of human MALME-3M cells at 10 uM after 48 hrs by SRB assay relative to control; conditions: read-out: GI; summary of the method: as §1
[32] = Growth inhibition of human SR cells at 10 uM after 48 hrs by SRB assay relative to control; conditions: read-out: GI; summary of the method: as §2
[33] = Growth inhibition of human RXF393 cells at 10 uM after 48 hrs by SRB assay relative to control; conditions: RXF 393, 48 h, read-out: GI; summary of the method: as §1

SMILES: COc1cc(CSc2nc3ccc(C)cc3c(=O)n2Cc2ccccc2)cc(OC)c1OC
- inhibition of growth at 10 µM [1]: 86.2%
- inhibition of growth at 10 µM [2]: 53.3%
- inhibition of growth at 10 µM [3]: 53.2%
- inhibition of growth at 10 µM [4]: 82.2%
- inhibition of growth at 10 µM [5]: 65.2%
- inhibition of growth at 10 µM [6]: 69.2%
- inhibition of growth at 10 µM [7]: 60%
- inhibition of growth at 10 µM [8]: 83%
- RatioGI50 [9]: 10
- inhibition of growth at 10 µM [10]: 93%
- inhibition of growth at 10 µM [11]: 52.6%
- GI50 [12]: 3.3 µM
- LC50 (50% lethal concentration) [12]: 92.7 µM
- TGI [12]: 57.6 µM
- inhibition of growth at 10 µM [13]: 48.5%
- inhibition of growth at 10 µM [14]: 60%
- inhibition of growth at 10 µM [15]: 68%
- inhibition of growth at 10 µM [16]: 60%
- GI50 [17]: 3.5 µM
- LC50 (lethal concentration, 50% net cell kill) [17]: 81.9 µM
- TGI [17]: 46.7 µM
- GI50 [18]: 1.6 µM
- LC50 [18]: 87.1 µM
- TGI [18]: 76.1 µM
- inhibition of growth at 10 µM [19]: 78.7%
- inhibition of growth at 10 µM [20]: 87.3%
- inhibition of growth at 10 µM [21]: 54.7%
- inhibition of growth at 10 µM [22]: 65.9%
- inhibition of growth at 10 µM [23]: 46.9%
- inhibition of growth at 10 µM [24]: 74.9%
- inhibition of growth at 10 µM [25]: 99.1%
- inhibition of growth at 10 µM [26]: 60.2%
- inhibition of growth at 10 µM [27]: 79.3%
- inhibition of growth at 10 µM [28]: 76.1%
- RatioGI50 [29]: 10
- GI50 [30]: 4 µM
- LC50 (concentration killing 50% of cells) [30]: 98.2 µM
- TGI [30]: 65.9 µM
- inhibition of growth at 10 µM [31]: 70%
- inhibition of growth at 10 µM [32]: 82%

SMILES: COc1cc(CSc2nc3ccc(C)cc3c(=O)n2-c2ccccc2)cc(OC)c1OC
- inhibition of growth at 10 µM [1]: 89.6%
- inhibition of growth at 10 µM [2]: 55.3%
- inhibition of growth at 10 µM [3]: 62.4%
- inhibition of growth at 10 µM [4]: 80%
- inhibition of growth at 10 µM [5]: 80.4%
- inhibition of growth at 10 µM [6]: 78.2%
- inhibition of growth at 10 µM [7]: 63%
- inhibition of growth at 10 µM [33]: 85.8%
- inhibition of growth at 10 µM [8]: 87.8%
- RatioGI50 [9]: 10
- inhibition of growth at 10 µM [10]: 84%
- inhibition of growth at 10 µM [11]: 49.8%
- GI50 [12]: 4 µM
- LC50 (50% lethal concentration) [12]: > 100 µM
- TGI [12]: 84.6 µM
- inhibition of growth at 10 µM [13]: 52.6%
- inhibition of growth at 10 µM [14]: 62.2%
- inhibition of growth at 10 µM [15]: 75.9%
- inhibition of growth at 10 µM [16]: 60.7%
- GI50 [17]: 5.4 µM
- LC50 (lethal concentration, 50% net cell kill) [17]: > 100 µM
- TGI [17]: 60.9 µM
- GI50 [18]: 1.3 µM
- LC50 [18]: > 100 µM
- TGI [18]: 86.3 µM
- inhibition of growth at 10 µM [19]: 78%
- inhibition of growth at 10 µM [20]: 82.2%
- inhibition of growth at 10 µM [21]: 53.6%
- inhibition of growth at 10 µM [22]: 71.8%
- inhibition of growth at 10 µM [23]: 42.8%
- inhibition of growth at 10 µM [24]: 73.4%
- inhibition of growth at 10 µM [25]: 85.3%
- inhibition of growth at 10 µM [26]: 64%
- inhibition of growth at 10 µM [27]: 71.8%
- inhibition of growth at 10 µM [28]: 86.4%
- RatioGI50 [29]: 10
- GI50 [30]: 3 µM
- LC50 (concentration killing 50% of cells) [30]: > 100 µM
- TGI [30]: 87 µM
- inhibition of growth at 10 µM [31]: 57.6%
- inhibition of growth at 10 µM [32]: 79.7%
